{"source": "paper PMC10824272", "about": "(Biomedicine & pharmacotherapy = Biomedecine & …, 2023)", "key": {"normal IEC-6 cells": {"test_system": "normal IEC-6 cells", "assay": "Cell viability", "format": "cell-based", "conditions": "72 hours", "procedure,_shortened": "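Cells maintained in RPMI plus 10% FBS. Viability read with PrestoBlue reagent per kit protocol after 72 h exposure to test compound.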"}, "SW480^cld1 cells": {"test_system": "SW480^cld1 cells", "assay": "Anoikis-induced apoptosis assay", "format": "cell-based", "conditions": "claudin-1 overexpressed SW480^cld1", "procedure,_shortened": "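Anoikis induced by plating cells on poly-HEMA-coated culture plates. Apoptosis quantified with a cell death detection ELISA. Parental lines were cultured in RPMI with 10% FBS. Claudin-1-overexpressing SW480 and claudin-1-knockdown SW620 derivatives were used.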"}, "HCT116 cells": {"test_system": "HCT116 cells", "assay": "Anoikis-induced apoptosis assay", "format": "cell-based, human", "conditions": "claudin-1 deficient HCT116"}, "[1]": {"test_system": "SW480^cld1 xenograft tumor", "assay": "Subcutaneous xenograft tumor study", "format": "in vivo, athymic nude mice", "procedure,_shortened": "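Cells implanted subcutaneously in athymic nude mice, n = 5 per group, vehicle controls. For SW480cld1 with I-6, once-weekly dosing started 10 days after implantation, once tumors were palpable, for two weeks. Caliper volume over time, formula […]. Ki67 and cleaved PARP by IHC. Behavior and body weight monitored.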"}, "[2]": {"assay": "Plasma pharmacokinetics in mice", "format": "in vivo", "conditions": "for AUC(0-t) / CL/F / Cmax / Tmax / Vd/F / half-life / AUC(0-inf): both, mouse, plasma, 5 mg/kg; for AUC(0-inf): AUC0−∞, mice", "procedure,_shortened": "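I-6 given as a single 1 mg/kg intravenous dose to C57BL6 mice (n=5), with serial blood sampling. PDS-0330 given at 5 mg/kg by oral gavage or IP, with ~100 μl blood drawn from the maxillary vein at 5, 15, 30 min and 1, 2, 4, 6, 8, 24 h. Plasma levels in ng/ml; non-compartmental parameters.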"}, "[3]": {"assay": "Tissue bio-distribution in mice", "format": "in vivo", "conditions": "mouse, 5 mg/kg"}, "[4]": {"test_system": "trypsinized human claudin-1", "assay": "Microscale thermophoresis", "format": "binding", "conditions": "25 °C, at concentrations shown to bind wild-type claudin-1", "procedure,_shortened": "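Microscale thermophoresis at 25 °C with 1 μM Cy3-labeled, detergent-purified claudin (human claudin-19, mouse claudin-4 or trypsinized human claudin-1) in HEPES pH 7.4/100 mM NaCl buffer. Test compound dissolved in DMSO and titrated from 135 μM to 4.1 nM. Affinity derived from duplicate acquisitions.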"}, "[5]": {"assay": "Drug toxicity in xenograft mice", "format": "in vivo", "procedure,_shortened": "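Body weight recorded during treatment. BUN determined colorimetrically in plasma and kidney tissue lysate by kit protocol. Mice sacrificed at day 25; AST activity measured in plasma and liver homogenate, followed up to 60 min at regular intervals. n=5 mice/group, means ± SEM.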"}, "[6]": {"assay": "Solubility in aqueous buffers", "format": "physicochemical", "conditions": "dissolved in DMSO to 135 μM for MST"}}, "data": [{"smiles": "O=C(NC(=S)Nc1ccc(-c2nc3ccccc3o2)cc1)c1ccc2ccccc2c1", "note": "[PDS-0330, N-((4-(benzo[d]oxazol-2-yl)phenyl)carbamothioyl)-2-naphthamide]", "values": [{"measurement": "effect on cell growth/survival", "setting": "normal IEC-6 cells", "result": "no effect"}, {"measurement": "resistance to anoikis", "setting": "SW480^cld1 cells", "result": "dramatically reduced the resistance to anoikis"}, {"measurement": "resistance to anoikis", "setting": "HCT116 cells", "result": "not affecting"}, {"measurement": "apoptosis in tumors (cleaved PARP, BclxL, survivin)", "setting": "[1]; PDS-0330 5mg/Kg and 10mg/Kg", "result": "increase in apoptosis"}, {"measurement": "proliferation in tumors (Ki67)", "setting": "[1]; PDS-0330 5mg/Kg and 10mg/Kg", "result": "reduced proliferation"}, {"measurement": "tumor volume and weight", "setting": "[1]; PDS-0330 5mg/Kg and 10mg/Kg vs vehicle", "result": "significant reduction"}, {"measurement": "mouse behavior or weight", "setting": "[2]; 24 hours after a single PO and IP injection (5 mg/kg), data not shown", "result": "no change"}, {"measurement": "AUC(0-t)", "setting": "[2]; ip", "result": 0.422, "unit": "µg·h/mL"}, {"measurement": "CL/F", "setting": "[2]; ip", "result": 14.7, "unit": "L/h/kg"}, {"measurement": "Cmax", "setting": "[2]; ip", "result": 0.0593, "unit": "µg/mL"}, {"measurement": "Tmax", "setting": "[2]; ip", "result": 2.8, "unit": "h"}, {"measurement": "Vd/F", "setting": "[2]; ip", "result": 126, "unit": "L/kg"}, {"measurement": "half-life", "setting": "[2]; ip", "result": 5.5, "unit": "h"}, {"measurement": "AUC(0-inf)", "setting": "[2]; ip, PDS-0330 IP 5mg/kg", "result": 0.442, "unit": "µg·h/mL"}, {"measurement": "AUC(0-t)", "setting": "[2]; po", "result": 0.0534, "unit": "µg·h/mL"}, {"measurement": "CL/F", "setting": "[2]; po", "result": 71.5, "unit": "L/h/kg"}, {"measurement": "Cmax", "setting": "[2]; po", "result": 0.0308, "unit": "µg/mL"}, {"measurement": "Tmax", "setting": "[2]; po", "result": 0.4, "unit": "h"}, {"measurement": "Vd/F", "setting": "[2]; po", "result": 1100, "unit": "L/kg"}, {"measurement": "half-life", "setting": "[2]; po", "result": 14.5, "unit": "h"}, {"measurement": "AUC(0-inf)", "setting": "[2]; po, PDS-0330 PO 5mg/kg", "result": 0.086, "unit": "µg·h/mL"}, {"measurement": "concentration at 2 h", "setting": "[3]; both, liver, ip", "result": 277, "unit": "ng/g"}, {"measurement": "concentration at 8 h", "setting": "[3]; both, liver, ip", "result": 807, "unit": "ng/g"}, {"measurement": "concentration at 2 h", "setting": "[3]; both, liver, po", "result": 17, "unit": "ng/g"}, {"measurement": "concentration at 8 h", "setting": "[3]; both, liver, po", "result": 5.8, "unit": "ng/g"}, {"measurement": "concentration at 24 h", "setting": "[3]; both, liver, po", "result": 10.5, "unit": "ng/g"}, {"measurement": "concentration at 24 h", "setting": "[3]; both, lungs, ip", "result": 93.7, "unit": "ng/g"}, {"measurement": "concentration at 24 h", "setting": "[3]; both, lungs, po", "result": 519, "unit": "ng/g"}, {"measurement": "concentration at 24 h", "setting": "[3]; liver, ip", "result": 407, "unit": "ng/g"}, {"measurement": "concentration at 2 h", "setting": "[3]; lungs, ip", "result": 338, "unit": "ng/g"}, {"measurement": "concentration at 8 h", "setting": "[3]; lungs, ip", "result": 76.9, "unit": "ng/g"}, {"measurement": "concentration at 2 h", "setting": "[3]; lungs, po", "result": 5, "unit": "ng/g"}, {"measurement": "concentration at 8 h", "setting": "[3]; lungs, po", "result": 473, "unit": "ng/g"}, {"measurement": "binding to trypsinized and labeled claudin-1", "setting": "[4]", "result": "no detectable binding"}, {"measurement": "body weight among groups at the end of treatment", "setting": "[5]; PDS-0330 5mg/Kg and 10mg/Kg, SW620 and SW480^cld1 implanted mice", "result": "no statistically significant differences"}, {"measurement": "urea nitrogen (BUN) level", "setting": "[5]; kidney tissue and plasma of treated mice", "result": "not affected"}, {"measurement": "aspartate transaminase (AST) levels", "setting": "[5]; plasma and liver homogenate, day 25", "result": "not affected"}, {"measurement": "solubility in aqueous buffers", "setting": "[6]", "result": "limited solubility"}]}]}
